Active and inactive are the calls of the source. No cut-off for these calls is given here. Bounds are passed on as bounds.

The target in experiment [1] is T1, Protein cereblon/Focal adhesion kinase 1 (Homo sapiens, UniProt Q05397+Q96SW2). The experiment is described as follows: Protac activity at CRBN/FAK in human PA1 cells assessed as induction of FAK degradation at 10 nM incubated for 8 hrs by Western blot analysis relative to control. It is filed as cell-based. As to conditions: PA-1. The essentials:
(§1)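 PA1 cells were treated at the indicated doses for 8 h, and FAK was quantified from immunoblots relative to untreated control. Data come from three independent experiments.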

The target in experiment [2] is T1, Protein cereblon/Focal adhesion kinase 1. As to the kind of experiment: Protac activity at CRBN/FAK in human PA1 cells assessed as induction of FAK degradation at 1 nM incubated for 8 hrs by Western blot analysis relative to control. As to conditions: PA-1. In kind it is cell-based. The essentials:
as §1

Experiment [3] has as its target T2, Protein cereblon/Focal adhesion kinase 1 (Mus musculus) (UniProt P34152+Q8C7D2). As to the kind of experiment: Protac activity at CRBN/FAK in mouse TM3 cells assessed as reduction in FAK autophosphorylation at tyr 397 residue at <1 nM after 8 hrs by Western blot analysis. As to conditions: dose nM <1, time 8.0 hrs. In kind it is cell-based. The essentials:
(§2)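 TM3 cells were treated at the indicated doses for 8 h, then immunoblotted for FAK phosphorylated at Tyr397.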

For experiment [4], the target named is T1, Protein cereblon/Focal adhesion kinase 1. The experiment is described as follows: Protac activity at CRBN/FAK in human PA1 cells assessed as FAK degradation at 1 to 100 nM after 8 hrs in presence of 10 uM pomalidomide. In kind it is cell-based. As to conditions: PA-1, dose nM 1-100, time 8.0 hrs. The procedure, abridged: (§3)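 For ligand competition, PA1 cells were treated for 8 h with the degrader (1, 10 or 100 nM) alone, or with excess CRBN ligand pomalidomide (10 μM) or FAK ligand PF562271 (10 μM), alone or combined. FAK was read by immunoblot.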

The target is the same in experiment [5]. As to the kind of experiment: Protac activity at CRBN/FAK in human PA1 cells assessed as FAK degradation at 1 to 100 nM after 8 hrs in presence of 10 uM PF562271. In kind it is cell-based. To be noted: PA-1, dose nM 1-100, time 8.0 hrs. The procedure, abridged:
as §3

Experiment [6] has the same target. As to the kind of experiment: Protac activity at CRBN/FAK in human PA1 cells assessed as reduction FAK degradation at 1 to 100 nM after 8 hrs in presence of 5 uM MG132. In kind it is cell-based. As to conditions: PA-1, dose nM 1-100, time 8.0 hrs. The procedure, abridged:
(§4)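 To test proteasome dependence, PA1 cells received the degrader (1, 10 or 100 nM) for 8 h, either alone or together with MG132 (5 μM) or carfilzomib (5 μM). Each inhibitor was also given alone. FAK was assessed by immunoblot.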

The target is the same in experiment [7]. The experiment is described as follows: Protac activity at CRBN/FAK in human PA1 cells assessed as reduction FAK degradation at 1 to 100 nM after 8 hrs in presence of 5 uM carfilzomib. It is filed as cell-based. To be noted: PA-1, dose nM 1-100, time 8.0 hrs. The essentials: as §4
The target in experiment [8] is Protein cereblon/Focal adhesion kinase 1 (Mus musculus, UniProt P34152+Q8C7D2). As to the kind of experiment: Protac activity at CRBN/FAK in mouse TM3 cells assessed as induction of FAK degradation after 8 hrs by Western blot analysis. It is filed as cell-based. The procedure, abridged:
(§5)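 Each cell line was exposed to graded concentrations for 8 h, and FAK protein was detected by immunoblot. DC50 is the concentration giving half-maximal FAK degradation.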

The target of experiment [9] is T1, Protein cereblon/Focal adhesion kinase 1. As to the kind of experiment: Protac activity at CRBN/FAK in human PA1 cells assessed as induction of FAK degradation after 8 hrs by Western blot analysis. In kind it is cell-based. As to conditions: pa-1. The procedure, abridged: as §5
For experiment [10] the target is unchanged. As to the kind of experiment: Protac activity at CRBN/FAK in human MDA-MB-436 cells assessed as induction of FAK degradation after 8 hrs by Western blot analysis. In kind it is cell-based. The procedure, abridged:
as §5

Experiment [11] shares this target. The experiment is described as follows: Protac activity at CRBN/FAK in human LNCAP cells assessed as induction of FAK degradation after 8 hrs by Western blot analysis. In kind it is cell-based. The essentials: as §5
For experiment [12] the target is unchanged. As to the kind of experiment: Protac activity at CRBN/FAK in human Ramos cells assessed as induction of FAK degradation after 8 hrs by Western blot analysis. In kind it is cell-based. The essentials: as §5
Experiment [13] concerns the target T2, Protein cereblon/Focal adhesion kinase 1 (Mus musculus). The experiment is described as follows: Protac activity at CRBN/FAK in mouse TM3 cells assessed as reduction in FAK autophosphorylation at tyr 397 residue at 100 nM after 1 hr by Western blot analysis relative to control. More on the design: scale not given: the % may be the effect or the level left. It is filed as cell-based. The procedure, abridged:
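In a time course, TM3 cells were exposed to 100 nM, and FAK and pFAK Tyr397 levels were followed by immunoblot at successive time points.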

For experiment [14] the target is unchanged. The experiment is described as follows: Protac activity at CRBN/FAK in mouse TM3 cells assessed as reduction in FAK autophosphorylation at tyr 397 residue at 1 to 3000 nM after 8 hrs by Western blot analysis. To be noted: dose nM 1-3000, time 8.0 hrs. It is filed as cell-based. The essentials:
as §2

In the next experiment the test system is TM3. As to the kind of experiment: Antiproliferative activity against mouse TM3 cells assessed as effect on cell proliferation after 72 hrs by MTS assay. In kind it is functional, cell-based.
The test system of another experiment is PA-1. The experiment is described as follows: Antiproliferative activity against human PA1 cells assessed as effect on cell proliferation after 72 hrs by MTS assay. It is filed as functional, cell-based.
In another experiment the test system is MDA-MB-436. As to the kind of experiment: Antiproliferative activity against human MDA-MB-436 cells assessed as effect on cell proliferation after 72 hrs by MTS assay. In kind it is functional, cell-based.
A further experiment relates to LNCaP. The experiment is described as follows: Antiproliferative activity against human LNCAP cells assessed as effect on cell proliferation after 72 hrs by MTS assay. In kind it is functional, cell-based.
In a further experiment the test system is Ramos. The experiment is described as follows: Antiproliferative activity against human Ramos cells assessed as effect on cell proliferation after 72 hrs by MTS assay. It is filed as functional, cell-based.

On to `CN(c1ncccc1CNc1ncc(C(F)(F)F)c(Nc2ccc(NC(=O)c3cn(CCOCCOCCOCCNc4cccc5c4C(=O)N(C4CCC(=O)NC4=O)C5=O)nn3)cc2)n1)S(C)(=O)=O` (stereo not given), for which the Activity in experiment [1] and in experiment [2] was 0% each time.
As to `CN(c1ncccc1CNc1nc(Nc2ccc(C(=O)NCc3cn(CCOCCOCCOCCNc4cccc5c4C(=O)N(C4CCC(=O)NC4=O)C5=O)nn3)cc2)ncc1C(F)(F)F)S(C)(=O)=O` (stereo not given), the Activity in [1] is 30%; in [2], 10%.
The corresponding values for `CN(c1ncccc1CNc1nc(Nc2ccc(NC(=O)c3cn(CCOCCOCCCc4cccc5c4C(=O)N(C4CCC(=O)NC4=O)C5=O)nn3)cc2)ncc1C(F)(F)F)S(C)(=O)=O` (stereo not given) are 90% and 62%.
With `CN(c1nccnc1CNc1nc(Nc2ccc(C(=O)NCc3cn(CCOCCNc4cccc5c4C(=O)N(C4CCC(=O)NC4=O)C5=O)nn3)cc2)ncc1C(F)(F)F)S(C)(=O)=O` (stereo not given), the Activity in experiment [1] is 71%; in [2], 37%.
As to `CN(c1ncccc1CNc1nc(Nc2ccc(NC(=O)c3cn(CCCCCCCC#Cc4cccc5c4C(=O)N(C4CCC(=O)NC4=O)C5=O)nn3)cc2)ncc1C(F)(F)F)S(C)(=O)=O` (stereo not given), the Activity worked out at 90% in experiment [1] and 62% in experiment [2].
The corresponding values for `CN(c1ncccc1CNc1nc(Nc2ccc(NC(=O)c3cn(CCCCCCCCCc4cccc5c4C(=O)N(C4CCC(=O)NC4=O)C5=O)nn3)cc2)ncc1C(F)(F)F)S(C)(=O)=O` (stereo not given) are 85% and 40%.
Take `CN(c1ncccc1CNc1nc(Nc2ccc(NC(=O)c3cn(CCOCCNc4cccc5c4C(=O)N(C4CCC(=O)NC4=O)C5=O)nn3)cc2)ncc1C(F)(F)F)S(C)(=O)=O` (stereo not given): the Activity amounted to 92% in experiment [1] and 40% in [2].
In the case of `CN(c1nccnc1CNc1nc(Nc2ccc(C(=O)NCc3cn(CCOCCOCCNc4cccc5c4C(=O)N(C4CCC(=O)NC4=O)C5=O)nn3)cc2)ncc1C(F)(F)F)S(C)(=O)=O` (stereo not given), the Activity was 60% in experiment [1] and 32% in experiment [2].
The corresponding values for `CN(c1ncccc1CNc1ncc(C(F)(F)F)c(Nc2ccc(NC(=O)c3cn(CCOCCNc4cccc5c4C(=O)N(C4CCC(=O)NC4=O)C5=O)nn3)cc2)n1)S(C)(=O)=O` (stereo not given) are 0% and 0%.
As to `CN(c1ncccc1CNc1nc(Nc2ccc(NC(=O)c3cn(CCOCCOCCOCCNc4cccc5c4C(=O)N(C4CCC(=O)NC4=O)C5=O)nn3)cc2)ncc1C(F)(F)F)S(C)(=O)=O` (stereo not given), the Activity in experiment [1] stood at 94%; in [2] it was 46%.
The matching figures for `CN(c1nccnc1CNc1nc(Nc2ccc(NC(=O)c3cn(CCOCCOCCNc4cccc5c4C(=O)N(C4CCC(=O)NC4=O)C5=O)nn3)cc2)ncc1C(F)(F)F)S(C)(=O)=O` (stereo not given): 96% and 71%.
In the case of `CN(c1ncccc1CNc1nc(Nc2ccc(NC(=O)c3cn(CCCCCCCCNc4cccc5c4C(=O)N(C4CCC(=O)NC4=O)C5=O)nn3)cc2)ncc1C(F)(F)F)S(C)(=O)=O` (stereo not given), the Activity in experiment [1] is 93%; in experiment [2], 67%.
For `CN(c1nccnc1CNc1nc(Nc2ccc(NC(=O)c3cn(CCOCCNc4cccc5c4C(=O)N(C4CCC(=O)NC4=O)C5=O)nn3)cc2)ncc1C(F)(F)F)S(C)(=O)=O` (stereo not given), the values for the Activity in experiment [1] and in experiment [2] were 90% and 32%, respectively.
As for `CN(c1ncccc1CNc1nc(Nc2ccc(NC(=O)c3cn(CCCCCOCC#Cc4cccc5c4C(=O)N(C4CCC(=O)NC4=O)C5=O)nn3)cc2)ncc1C(F)(F)F)S(C)(=O)=O` (stereo not given), the Activity in experiment [1] worked out at 90%; in experiment [2], 62%.
The matching figures for `CN(c1ncccc1CNc1nc(Nc2ccc(NC(=O)c3cn(CCCCCOCCCc4cccc5c4C(=O)N(C4CCC(=O)NC4=O)C5=O)nn3)cc2)ncc1C(F)(F)F)S(C)(=O)=O` (stereo not given): 95% and 85%.
As to `CN(c1ncccc1CNc1nc(Nc2ccc(NC(=O)c3cn(CCOCCOCCNc4cccc5c4C(=O)N(C4CCC(=O)NC4=O)C5=O)nn3)cc2)ncc1C(F)(F)F)S(C)(=O)=O` (stereo not given), the result in [3] and in [14] was Active. The Activity was 99% in experiment [1], 90% in experiment [2] and more than 50% in experiment [13]. Further, the outcome (in experiment [4]; in experiment [5]; in experiment [6]; in experiment [7]; in the experiment with TM3; in the experiment with PA-1) was inactive. For the same compound, the outcome with MDA-MB-436, in the experiment on LNCaP and in the experiment on Ramos was inactive. The DC50 in [8] turned out to be 0.31 nM; in [9] it was 0.08 nM; in experiment [10], 0.33 nM; in experiment [11] it was 0.37 nM; in [12] it was 0.04 nM.
Consider `CN(c1ncccc1CNc1nc(Nc2ccc(C(=O)NCc3cn(CCOCCNc4cccc5c4C(=O)N(C4CCC(=O)NC4=O)C5=O)nn3)cc2)ncc1C(F)(F)F)S(C)(=O)=O` (stereo not given), for which the Activity is 81% in experiment [1] and 55% in experiment [2].
`CN(c1ncccc1CNc1nc(Nc2ccc(NC(=O)c3cn(CCOCCOCC#Cc4cccc5c4C(=O)N(C4CCC(=O)NC4=O)C5=O)nn3)cc2)ncc1C(F)(F)F)S(C)(=O)=O` (stereo not given): the Activity worked out at 90% in [1] and 62% in experiment [2].
In the case of `CN(c1nccnc1CNc1nc(Nc2ccc(NC(=O)c3cn(CCOCCOCCOCCNc4cccc5c4C(=O)N(C4CCC(=O)NC4=O)C5=O)nn3)cc2)ncc1C(F)(F)F)S(C)(=O)=O` (stereo not given), the Activity in experiment [1] came out at 92%; in [2], 35%.
Consider `CN(c1ncccc1CNc1nc(Nc2ccc(C(=O)NCc3cn(CCOCCOCCNc4cccc5c4C(=O)N(C4CCC(=O)NC4=O)C5=O)nn3)cc2)ncc1C(F)(F)F)S(C)(=O)=O` (stereo not given), for which the Activity stood at 65% in [1] and 40% in experiment [2].
With `CCN1C(=O)CCC(N2C(=O)c3cccc(NCCOCCOCCn4cc(C(=O)Nc5ccc(Nc6ncc(C(F)(F)F)c(NCc7cccnc7N(C)S(C)(=O)=O)n6)cc5)nn4)c3C2=O)C1=O` (stereo not given), the Activity in [1] and in experiment [2] was 0% throughout.
For `CN(c1ncccc1CNc1nc(Nc2ccc(NC(=O)c3cn(CCOCCOCCOCCOCCNc4cccc5c4C(=O)N(C4CCC(=O)NC4=O)C5=O)nn3)cc2)ncc1C(F)(F)F)S(C)(=O)=O` (stereo not given), the Activity in experiment [1] is 82%; in experiment [2], 30%.
The corresponding values for `CN(c1nccnc1CNc1nc(Nc2ccc(C(=O)NCc3cn(CCOCCOCCOCCNc4cccc5c4C(=O)N(C4CCC(=O)NC4=O)C5=O)nn3)cc2)ncc1C(F)(F)F)S(C)(=O)=O` (stereo not given) are 22% and 5%.
Regarding `CN(c1ncccc1CNc1ncc(C(F)(F)F)c(Nc2ccc(NC(=O)c3cn(CCOCCOCCNc4cccc5c4C(=O)N(C4CCC(=O)NC4=O)C5=O)nn3)cc2)n1)S(C)(=O)=O` (stereo not given), the values for the Activity in [1] and in experiment [2] were 2% and 0%, respectively.

Source of the values: ChEMBL document CHEMBL4725428 (ACS Med Chem Lett, 2020).
